In ChEMBL document CHEMBL1157555, “Synthesis and pharmacological evaluation of novel 1,3,8- and 1,3,7,8-substituted xanthines as adenosine receptor antagonists” (Bioorg Med Chem, 2010):

How the values were obtained:
Adenosine receptor A1 = target: T1, Adenosine receptor A1 (Homo sapiens, UniProt P30542); assay: Displacement of [3H]DPCPX from human recombinant adenosine A1 receptor expressed in CHO cells by microplate beta scintillation counter; format: cell-based
T1 sequence (P30542 whole entry): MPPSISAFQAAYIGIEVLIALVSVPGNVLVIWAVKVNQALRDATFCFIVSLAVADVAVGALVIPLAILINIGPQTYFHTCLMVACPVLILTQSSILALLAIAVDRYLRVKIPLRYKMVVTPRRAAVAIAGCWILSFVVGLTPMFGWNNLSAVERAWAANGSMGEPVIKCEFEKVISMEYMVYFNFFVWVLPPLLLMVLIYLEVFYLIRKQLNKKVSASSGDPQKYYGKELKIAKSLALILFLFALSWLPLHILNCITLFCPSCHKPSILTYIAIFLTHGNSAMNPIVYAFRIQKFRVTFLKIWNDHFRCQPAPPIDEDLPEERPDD
Outline: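 Membranes from CHO cells expressing human A1 were labelled with 2 nM [3H]DPCPX. Non-specific binding was defined with (R)-PIA. Incubation ran 60 min at 25 °C, then samples were filtered and counted by beta scintillation. IC50 came from non-linear regression, and Ki from Cheng–Prusoff. Weak or poorly soluble compounds were reported as % inhibition of specific binding at a single concentration. Mean of 3 experiments, each in duplicate.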

Adenosine receptor A2a = Adenosine receptor A2a (Homo sapiens, UniProt P29274); assay: Displacement of [3H]ZM241385 from human recombinant adenosine A2A receptor expressed in human HeLa cells by microplate beta scintillation counter; format: cell-based
Chain of Adenosine receptor A2a (P29274 whole entry): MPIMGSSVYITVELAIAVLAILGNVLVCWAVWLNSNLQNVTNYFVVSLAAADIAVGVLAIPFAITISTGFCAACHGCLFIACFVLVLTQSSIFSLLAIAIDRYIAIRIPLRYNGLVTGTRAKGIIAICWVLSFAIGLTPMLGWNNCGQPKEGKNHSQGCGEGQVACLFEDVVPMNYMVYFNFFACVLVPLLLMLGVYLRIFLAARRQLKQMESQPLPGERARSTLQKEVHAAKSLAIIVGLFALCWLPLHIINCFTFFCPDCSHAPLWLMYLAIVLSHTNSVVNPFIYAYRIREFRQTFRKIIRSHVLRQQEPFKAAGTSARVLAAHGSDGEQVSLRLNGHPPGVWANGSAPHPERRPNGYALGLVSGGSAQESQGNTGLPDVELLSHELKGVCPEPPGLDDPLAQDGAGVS
Outline: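 Competition used HeLa cell membranes expressing human A2A with [3H]ZM241385. Non-specific binding was set with NECA. Incubation was 30 min at 25 °C, then filtration and beta scintillation counting. IC50 from non-linear regression was converted to Ki (Cheng–Prusoff). Weak or poorly soluble compounds were reported as % inhibition of specific binding at a single concentration. Three experiments, each in duplicate.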

Adenosine receptor A2b = target: T2, Adenosine receptor A2b (Homo sapiens, UniProt P29275); assay: Displacement of [3H]DPCPX from human recombinant adenosine A2B receptor expressed in HEK293 cells by microplate beta scintillation counter; format: cell-based
T2 sequence (P29275 whole entry): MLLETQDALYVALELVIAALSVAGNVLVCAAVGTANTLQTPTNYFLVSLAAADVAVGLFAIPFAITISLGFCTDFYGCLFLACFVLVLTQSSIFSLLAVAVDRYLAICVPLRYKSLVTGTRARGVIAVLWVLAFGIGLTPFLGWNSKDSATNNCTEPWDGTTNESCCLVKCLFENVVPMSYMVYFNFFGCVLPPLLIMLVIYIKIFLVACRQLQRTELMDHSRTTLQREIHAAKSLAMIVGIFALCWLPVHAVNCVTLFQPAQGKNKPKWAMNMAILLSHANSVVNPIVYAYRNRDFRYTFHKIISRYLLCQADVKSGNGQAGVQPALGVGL
Outline: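 Membranes from HEK-293 cells expressing human A2B were labelled with 35 nM [3H]DPCPX. Incubation ran 30 min at 25 °C, followed by filtration and beta scintillation counting. IC50 was fitted by non-linear regression and converted to Ki by Cheng–Prusoff. Weak or poorly soluble compounds were given as % inhibition of specific binding at a single concentration. n = 3, each in duplicate.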

Adenosine receptor A3 = target: T3, Adenosine receptor A3 (Homo sapiens, UniProt P0DMS8); assay: Displacement of [3H]NECA from human recombinant adenosine A3 receptor expressed in human HeLa cells by microplate beta scintillation counter; format: cell-based
T3 sequence (P0DMS8 whole entry): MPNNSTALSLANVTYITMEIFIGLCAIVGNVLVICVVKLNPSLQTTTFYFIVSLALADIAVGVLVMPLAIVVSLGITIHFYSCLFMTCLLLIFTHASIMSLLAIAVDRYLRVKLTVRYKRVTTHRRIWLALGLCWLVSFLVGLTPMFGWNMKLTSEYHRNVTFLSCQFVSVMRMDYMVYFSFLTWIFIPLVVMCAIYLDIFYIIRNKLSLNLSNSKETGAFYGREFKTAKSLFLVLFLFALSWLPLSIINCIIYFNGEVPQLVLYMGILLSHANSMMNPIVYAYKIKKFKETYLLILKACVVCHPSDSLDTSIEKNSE
Outline: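 HeLa-A3 cell membranes were labelled with 30 nM [3H]NECA. Non-specific binding was defined with (R)-PIA. After 180 min at 25 °C, samples were filtered and counted by beta scintillation. Ki was calculated by Cheng–Prusoff from IC50 obtained by non-linear regression. Weak or poorly soluble compounds were reported as % inhibition of specific binding at a single concentration. Mean of 3 experiments in duplicate.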

Homo sapiens [1] = organism: Homo sapiens; assay: Selectivity ratio of Ki for human adenosine A2A receptor to Ki for human adenosine A2B receptor
Outline: (§1)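 Ratios of Ki values at each human subtype to Ki at human A2B (HEK-293 membranes, [3H]DPCPX). Each Ki was derived by Cheng–Prusoff from IC50 of radioligand competition binding in membranes of transfected cells. Results are the mean of 3 experiments, each in duplicate.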

Homo sapiens [2] = organism: Homo sapiens; assay: Selectivity ratio of Ki for human adenosine A1 receptor to Ki for human adenosine A2B receptor; outline: as §1
Homo sapiens [3] = organism: Homo sapiens; assay: Selectivity ratio of Ki for human adenosine A3 receptor to Ki for human adenosine A2B receptor; outline: as §1

| Ki (Adenosine receptor A1) [nM] | Ki (Adenosine receptor A2a) [nM] | Ki (Adenosine receptor A2b) [nM] | Ki (Adenosine receptor A3) [nM] | Ratio Ki (Homo sapiens [1]) | Ratio Ki (Homo sapiens [2]) | Ratio Ki (Homo sapiens [3]) | SMILES |
| --- | --- | --- | --- | --- | --- | --- | --- |
| 93.3 | 1450 | 191 | 117 | 7.6 | 0.5 | 0.6 | CCCn1c(=O)c2[nH]c(-c3ccccc3)nc2n(CCSCC)c1=O |
| 676 | 3980 | 138 | 813 | 28.9 | 4.9 | 5.9 | CCn1c(=O)c2[nH]c(Cc3cccs3)nc2n(Cc2cccs2)c1=O |
